In brackets after ≈: the same amount, converted by molar mass. Activity calls are given as the source filed them. No cut-off for these calls is given here.
What was measured:
[1] = system: Staphylococcus aureus; experiment: Antibiofilm activity against Staphylococcus aureus UAMS-1 assessed as destruction catheter-associated biofilm formation measured after 48 hrs (reference value: 1.53 x 10^8); assay type: functional
Method in brief: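 Plasma-coated catheters colonised for 24 h at 37 °C with gentle shaking, starting from ~1 × 10^7 CFU of MSSA UAMS-1 in biofilm medium (TSB plus glucose and NaCl). […] Medium renewed at 24 h. Catheters (n = 3) sonicated at 48 h and plated on TSA for CFU per catheter.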

[2] = system: Staphylococcus aureus; experiment: Antimicrobial activity against methicillin-sensitive Staphylococcus aureus ATCC 29213 by CLSI-based broth microdilution assay; assay type: functional
[3] = system: Enterococcus faecalis; experiment: Antibiofilm activity against Enterococcus faecalis ATCC 29212 assessed as inhibition of biofilm formation at 2 times MIC after 24 hrs by crystal violet staining based assay relative to control
[4] = Toxicity in CD1 mouse assessed as effect on globulin level at 50 mg/kg, ip administered as single dose measured after 24 hrs; assay type: organism-based; conditions: in vivo
Method in brief: (§1)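 Male CD-1 mice, 8 weeks, 32–37 g, n = 10 per dose. Single IP injection at 5, 20 or 50 mg/kg in 0.9% saline, filter-sterilized; saline vehicle group. Blood taken by cardiac puncture 24 h later. 14 plasma markers measured on a chemistry panel, reported as mean ± SE. Toxicity judged by significance versus controls, normal ranges, dose-dependence and consistency across organ markers.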

[5] = system: Enterococcus faecium; experiment: Antimicrobial activity against vancomycin-resistant Enterococcus faecium clinical isolate 1091563 by CLSI-based broth microdilution assay; assay type: functional
[6] = system: Enterococcus faecium; experiment: Antimicrobial activity against vancomycin-resistant Enterococcus faecium clinical isolate 1091282 by CLSI-based broth microdilution assay; assay type: functional
[7] = system: Staphylococcus aureus; experiment: Antibacterial activity against methicillin resistant Staphylococcus aureus ATCC 700699 persisters assessed as reduction in viability at 16 times MIC by colony counting method; assay type: functional, organism-based
Method in brief: (§2)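 Stationary-phase S. aureus from overnight CAMHB culture (35 °C, 200 rpm), washed thrice in PBS, diluted to ~5 × 10^8 CFU/ml. Incubated with antibiotic at 35 °C, 200 rpm. Aliquots taken at set times, washed, serially diluted in PBS, drop-plated (6 × 6) on TSA with 5% sheep blood. Colonies counted after 18–20 h at 35 °C. Triplicates.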

[8] = Toxicity in CD1 mouse assessed as effect on creatine level at 50 mg/kg, ip administered as single dose measured after 24 hrs; assay type: organism-based; conditions: in vivo; method in brief: as §1
[9] = system: Staphylococcus aureus; experiment: Antibacterial activity against methicillin resistant Staphylococcus aureus ATCC 700699 persisters assessed as reduction in viability at 8 times MIC measured within 4 hrs by colony counting method; assay type: functional; conditions: time hrs <=4; method in brief: as §2
[10] = system: Enterococcus faecalis; experiment: Antibiofilm activity against Enterococcus faecalis ATCC 29212 assessed as inhibition of biofilm formation at 0.5 times MIC after 24 hrs by crystal violet staining based assay relative to control; assay type: functional; parameters: scale not given: the % may be the effect or the level left
Method in brief: (§3)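 Overnight culture brought to 0.5 McFarland in PBS, diluted 1:100 in CAMHB with 1% glucose. Inhibition: cells plus compound (in DMSO) at 2x, 1x, 0.5xMIC, 24 h at 35 °C, triplicate. Destruction: 24 h biofilm grown without drug, washed, fresh medium with compound, further 24 h. Then washed, dried, 0.1% crystal violet, solubilized in 33% acetic acid, OD 620 nm. Controls are DMSO-only and broth-only wells.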

[11] = system: Bacillus subtilis; experiment: Antimicrobial activity against Bacillus subtilis ATCC 6623 assessed as bacterial growth inhibitions by CLSI protocol based microdilution method; assay type: functional
Method in brief: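 Broth microdilution starting at 50 µg/ml with 2-fold serial dilutions; run in triplicate.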

[12] = Toxicity in CD1 mouse assessed as effect on kidney 50 mg/kg, ip administered as single dose measured after 24 hrs by TUNEL assay; assay type: organism-based; conditions: in vivo
Method in brief: (§4)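 Male CD-1 mice, single IP 50 mg/kg in saline; saline control. Acetaminophen 300 mg/kg and cisplatin 20 mg/kg IP as positive controls. At 24 h, liver and kidney paraffin-embedded, 5-µm sections, TUNEL stained with DAPI counterstain, imaged by fluorescence microscopy.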

[13] = system: Staphylococcus aureus; experiment: Antimicrobial activity against Staphylococcus aureus ATCC 29213 assessed as inhibition of cell wall synthesis at 4 to 8 times MIC measured by liquid scintillation counter; assay type: functional
Method in brief: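 Early-exponential cells resuspended in M9 minimal medium, drug (40x stock) in triplicate, 30 min pre-incubation at 37 °C. [14C]N-acetylglucosamine 0.4 µCi/reaction for 45 min at 37 °C. Stopped with 8% SDS, heated 95 °C 30 min, spotted on nitrocellulose, washed with 0.1% SDS, then scintillation counted.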

[14] = system: Staphylococcus aureus; experiment: Antimicrobial activity against antibiotic-resistant Staphylococcus aureus BM-2312 assessed as bacterial growth inhibitions by CLSI protocol based microdilution method; assay type: functional
[15] = Toxicity in CD1 mouse assessed as effect on glucose level at 50 mg/kg, ip administered as single dose measured after 24 hrs; assay type: organism-based; conditions: in vivo; method in brief: as §1
[16] = Toxicity in CD1 mouse assessed as effect on total bilirubin level at 50 mg/kg, ip administered as single dose measured after 24 hrs; assay type: organism-based; conditions: in vivo; method in brief: as §1
[17] = system: Enterococcus faecium; experiment: Antimicrobial activity against vancomycin-resistant Enterococcus faecium ATCC 700221 assessed as bacterial growth inhibitions by CLSI protocol based microdilution method; assay type: functional
[18] = system: Staphylococcus aureus; experiment: Antimicrobial activity against methicillin-resistant Staphylococcus aureus ATCC 33591 assessed as bacterial growth inhibitions by CLSI protocol based microdilution method; assay type: functional
[19] = Toxicity in CD1 mouse assessed as effect on calcium level at 50 mg/kg, ip administered as single dose measured after 24 hrs; assay type: organism-based; conditions: in vivo; method in brief: as §1
[20] = Toxicity in CD1 mouse assessed as effect on potassium level at 50 mg/kg, ip administered as single dose measured after 24 hrs; assay type: organism-based; conditions: in vivo; method in brief: as §1
[21] = Toxicity in CD1 mouse assessed as effect on blood urea nitrogen level at 50 mg/kg, ip administered as single dose measured after 24 hrs; assay type: organism-based; conditions: in vivo; method in brief: as §1
[22] = system: Staphylococcus aureus; experiment: Antibiofilm activity against Staphylococcus aureus ATCC 25923 assessed as destruction of biofilm formation at 2 times MIC after 24 hrs by crystal violet staining based assay relative to control; assay type: functional; method in brief: as §3
[23] = Toxicity in CD1 mouse assessed as effect on pancreatic amylase level at 50 mg/kg, ip administered as single dose measured after 24 hrs; assay type: organism-based; conditions: in vivo; method in brief: as §1
[24] = system: Staphylococcus aureus; experiment: Inhibition of DNA synthesis in Staphylococcus aureus ATCC 29213 at 0.25 times MIC measured by liquid scintillation counter; assay type: functional
Method in brief: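 Early-exponential cells in CAMHB added to drug (40x stock) in triplicate, with a no-drug control. After 30 min pre-incubation at room temperature, [3H]thymidine 3.0 µCi/tube (DNA) or [3H]uridine 0.5 µCi/tube (RNA) added for 30 min at room temperature. Stopped with cold TCA, precipitate filtered and washed, then scintillation counted.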

[25] = Toxicity in CD1 mouse assessed as effect on alkaline phosphatase level in blood at 50 mg/kg, ip administered as single dose measured after 24 hrs; assay type: organism-based; conditions: in vivo; method in brief: as §1
[26] = Toxicity in CD1 mouse assessed as effect on liver 50 mg/kg, ip administered as single dose measured after 24 hrs by TUNEL assay; assay type: organism-based; conditions: in vivo; method in brief: as §4
[27] = system: Staphylococcus aureus; experiment: Antibiofilm activity against Staphylococcus aureus ATCC 25923 assessed as destruction of biofilm formation at 0.5 times MIC after 24 hrs by crystal violet staining based assay relative to control; assay type: functional, organism-based; method in brief: as §3

O=C(O)c1ccc(-n2cc(CNc3cc(F)cc(C(F)(F)F)c3)c(-c3ccc(C(F)(F)F)cc3)n2)cc1
Activity [1]: 4.74 10^5CFU
MIC [2]: 2 µg/mL (≈ 3.82 µM)
inhibition (INH) [3]: 90%
Activity [4]: Non-Toxic
MIC [5]: 4 µg/mL (≈ 7.64 µM)
MIC [6]: 2 µg/mL (≈ 3.82 µM)
Activity [7]: Active
Activity [8]: Non-Toxic
Activity [9]: 3 log10CFU/ml
Activity [10]: 75%
MIC [11]: 0.78 µg/mL (≈ 1.49 µM)
Activity [12]: Non-Toxic
inhibition (INH) [13]: >80%
MIC [14]: 0.78 µg/mL (≈ 1.49 µM)
Activity [15]: Non-Toxic
Activity [16]: Non-Toxic
MIC [17]: 0.78 µg/mL (≈ 1.49 µM)
MIC [18]: 0.39 µg/mL (≈ 0.745 µM)
Activity [19]: Non-Toxic
Activity [20]: Non-Toxic
Activity [21]: Non-Toxic
Activity [22]: 70%
Activity [23]: Non-Toxic
inhibition (INH) [24]: 44%
Activity [25]: Non-Toxic
Activity [26]: Non-Toxic
Activity [27]: inactive

Reference: ChEMBL document CHEMBL4814057, “4-4-(Anilinomethyl)-3-[4-(trifluoromethyl)phenyl]-1H-pyrazol-1-ylbenzoic acid derivatives as potent anti-gram-positive bacterial agents” (Eur J Med Chem, 2021)
